{"source": "ChEMBL document CHEMBL4261606", "about": "“Inhibition of LDL oxidation and inflammasome assembly by nitroaliphatic derivatives. Potential use as anti-inflammatory and anti-atherogenic agents” (Eur J Med Chem, 2018)", "key": {"[1]": {"experiment": "Antioxidant activity assessed as trolox equivalent of AAPH-induced peroxyl radical scavenging activity at 1.3 to 13 uM up to 140 mins by ORAC-FL assay", "assay_type": "functional", "method_in_brief": "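ORAC: fluorescein (7.5 nM) decay (ex 485/em 512 nm) followed 140 min at 37 °C. Peroxyl radicals came from 30 mM AAPH in 75 mM phosphate pH 7.4 with 100 µM DTPA, compounds at 1.3-13 µM. Curves normalised to initial fluorescence, and net AUC versus concentration compared with Trolox standard (1.5-24 µM). Three independent determinations, mean ± SD.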"}, "[2]": {"test_system": "Plasma", "experiment": "Inhibition of AAPH-induced oxidation of human plasma derived LDL assessed as time of delay for initiation of propagation phase by measuring rate of oxygen consumption at 20 uM added before AAPH addition by high-resolution oxygen electrode"}, "[3]": {"test_system": "Plasma", "experiment": "Inhibition of AAPH-induced oxidation of human plasma derived LDL assessed as reversal of rate of oxygen consumption at 20 uM added after beginning of propagation phase by high-resolution oxygen electrode"}, "[4]": {"species_on_record": "Mus musculus", "experiment": "Antiinflammatory activity in mouse […] cells assessed as reduction in INF-gamma/LPS-induced IL-1beta expression at 5 uM preincubated for 1 hr followed by INF-gamma/LPS addition for 4 hrs by Western blot analysis", "assay_type": "functional, cell-based", "method_in_brief": "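Confluent J774 monolayers preincubated 1 h with compound at 5 µM, then stimulated 4 h at 37 °C, 5% CO₂ with IFN-γ 400 U/mL plus Salmonella enterica LPS 8 µg/mL. Whole-cell lysates resolved by 15% SDS-PAGE and immunoblotted with rabbit anti-IL-1β and Alexa Fluor 680 secondary. Bands quantified by densitometry, with loading checked on paired colloidal-blue gels. Three independent experiments, one-way ANOVA.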"}, "[5]": {"experiment": "Cytotoxicity in mouse […] cells assessed as change in cell survival at 0.3 to 5 uM after 2 to 24 hrs by MTT assay", "assay_type": "cell-based", "method_in_brief": "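Confluent J774 cells exposed to compounds in DMEM at 37 °C, 5% CO₂ for 2 h and for 24 h. MTT (0.1 mg/mL in DPBS) then added for 3 h at 37 °C. Formazan dissolved in DMSO/glycine buffer pH 10.5 and absorbance read at 560 nm, with vehicle as reference.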"}, "[6]": {"species_on_record": "Mus musculus", "experiment": "Antiatherogenic activity in mouse […] cells assessed as foam cell formation by measuring ox-LDL internalization at 2.5 to 5 uM preincubated for 1 hr followed by ox-LDL Dil addition for 4 hrs by Hoechst 3342-staining based fluorescence assay", "assay_type": "functional", "method_in_brief": "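J774 murine macrophages in DMEM with 10% FBS at 80% confluence (~2×10⁵ cells/well) preincubated 1 h with compound (0.3-5 µM range in plate-reader format). DiI-labelled Cu²⁺-oxidised LDL (10 µg/mL) then added for 4 h at 37 °C, 5% CO₂. Cells washed, nuclei stained with Hoechst 3342 (10 µg/mL, 10 min). Read-out is DiI (549/565 nm) to Hoechst (352/461 nm) fluorescence ratio.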"}}, "note": "Active and inactive are the calls of the source. No cut-off for these calls is given here.", "data": [{"smiles": "CSc1ccc(/C=C\\[N+](=O)[O-])cc1", "values": [{"measurement": "Activity", "setting": "[1]", "value": 3.5, "unit": "equiv"}]}, {"smiles": "O=[N+]([O-])/C=C\\c1ccc(Br)cc1", "values": [{"measurement": "Activity", "setting": "[1]", "value": 0.44, "unit": "equiv"}]}, {"smiles": "CC(Cc1ccc(N(C)C)cc1)[N+](=O)[O-]", "note": "(stereo unspecified)", "values": [{"measurement": "Time", "setting": "[2]", "value": 30, "unit": "min"}, {"measurement": "inhibition", "setting": "[3]", "value": "Active"}, {"measurement": "Activity", "setting": "[1]", "value": 10, "unit": "equiv"}, {"measurement": "Activity", "setting": "[4]", "value": "Active"}]}, {"smiles": "CSc1ccc(CC[N+](=O)[O-])cc1", "values": [{"measurement": "Activity", "setting": "[1]", "value": 2.8, "unit": "equiv"}]}, {"smiles": "C/C(=C/c1ccc(N(C)C)cc1)[N+](=O)[O-]", "values": [{"measurement": "Time", "setting": "[2]", "value": 20, "unit": "min"}, {"measurement": "inhibition", "setting": "[3]", "value": "inactive"}, {"measurement": "Activity", "setting": "[1]", "value": 5.4, "unit": "equiv"}, {"measurement": "Activity", "setting": "[4]", "value": "Active"}, {"measurement": "Activity", "setting": "[5]", "value": "Non-Toxic"}, {"measurement": "Activity", "setting": "[6]", "value": "inactive"}]}, {"smiles": "CC(=O)Nc1ccc(/C=C\\[N+](=O)[O-])cc1", "values": [{"measurement": "Activity", "setting": "[1]", "value": 0.63, "unit": "equiv"}]}, {"smiles": "C/C(=C/c1ccccc1)[N+](=O)[O-]", "values": [{"measurement": "Activity", "setting": "[1]", "value": 0.37, "unit": "equiv"}]}, {"smiles": "O=[N+]([O-])/C=C\\c1ccc(Cl)cc1", "values": [{"measurement": "Activity", "setting": "[1]", "value": 0.44, "unit": "equiv"}]}, {"smiles": "C/C(=C/c1ccc2c(c1)OCO2)[N+](=O)[O-]", "values": [{"measurement": "Activity", "setting": "[1]", "value": 1.6, "unit": "equiv"}]}, {"smiles": "COc1ccc(/C=C(/C)[N+](=O)[O-])cc1", "values": [{"measurement": "Activity", "setting": "[1]", "value": 0.46, "unit": "equiv"}]}, {"smiles": "C/C(=C/c1ccc(Cl)cc1)[N+](=O)[O-]", "values": [{"measurement": "Activity", "setting": "[1]", "value": 0.39, "unit": "equiv"}]}, {"smiles": "O=[N+]([O-])/C=C\\c1ccc2c(c1)OCO2", "values": [{"measurement": "Activity", "setting": "[1]", "value": 0.72, "unit": "equiv"}]}, {"smiles": "COc1ccc(/C=C\\[N+](=O)[O-])cc1", "values": [{"measurement": "Activity", "setting": "[1]", "value": 0.46, "unit": "equiv"}]}, {"smiles": "C/C(=C/c1ccc(Br)cc1)[N+](=O)[O-]", "values": [{"measurement": "Activity", "setting": "[1]", "value": 0.45, "unit": "equiv"}]}, {"smiles": "CN(C)c1ccc(CC[N+](=O)[O-])cc1", "values": [{"measurement": "Time", "setting": "[2]", "value": ">40", "unit": "min"}, {"measurement": "inhibition", "setting": "[3]", "value": "Active"}, {"measurement": "Activity", "setting": "[1]", "value": 13, "unit": "equiv"}, {"measurement": "Activity", "setting": "[4]", "value": "Active"}]}, {"smiles": "C/C(=C/c1cccs1)[N+](=O)[O-]", "values": [{"measurement": "Activity", "setting": "[1]", "value": 0.54, "unit": "equiv"}]}, {"smiles": "CN(C)c1ccc(/C=C\\[N+](=O)[O-])cc1", "values": [{"measurement": "Time", "setting": "[2]", "value": 20, "unit": "min"}, {"measurement": "inhibition", "setting": "[3]", "value": "inactive"}, {"measurement": "Activity", "setting": "[1]", "value": 4.2, "unit": "equiv"}, {"measurement": "Activity", "setting": "[4]", "value": "Active"}, {"measurement": "Activity", "setting": "[5]", "value": "Non-Toxic"}, {"measurement": "Activity", "setting": "[6]", "value": "inactive"}]}, {"smiles": "O=[N+]([O-])/C=C\\c1cccs1", "values": [{"measurement": "Activity", "setting": "[1]", "value": 0.43, "unit": "equiv"}]}, {"smiles": "O=[N+]([O-])/C=C\\c1ccccc1", "values": [{"measurement": "Activity", "setting": "[1]", "value": 0.29, "unit": "equiv"}]}, {"smiles": "CC(=O)Nc1ccc(CC[N+](=O)[O-])cc1", "values": [{"measurement": "Activity", "setting": "[1]", "value": 0.26, "unit": "equiv"}]}]}
